# From ChEMBL document CHEMBL1134834, “Quinoxalinylethylpyridylthioureas (QXPTs) as potent non-nucleoside HIV-1 reverse transcriptase (RT) inhibitors. Further SAR studies and identification of a novel orally bioavailable hydrazine-based antiviral agent” (J Med Chem, 2001)
# pEC50, pIC50, pKi: −log10 of the molar value. Calls of active or inactive are those of the source. The calls are words filed in the database; no cut-off is given here.
# Legend:
# [1] = test system: NIH3T3; test: Cytotoxicity on 3T3 fibroblasts (3T3F) murine cell line (O.D.=0.131+/-0.014); format: functional; details: Mus musculus, read-out: TC50 (the source's name)
# [2] = test system: CEM-SS; test: Concentration which produces a 50% survival of HIV-1 infected cells relative to uninfected control CEM-SS cells (in vitro anti-HIV activity); format: functional, cell-based; details: Homo sapiens
# Method in brief: (§1)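 CEM-SS T4 lymphocytes infected with wild-type HIV-1. Protection from virus-induced cell death is scored against an AZT-treated positive control run under identical conditions. […] SI = IC50/EC50.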
# [3] = test system: CEM-SS; test: (§2) Concentration which results in 50% survival of uninfected untreated control CEM-SS cells (cytotoxicity of the compound); format: functional, cell-based; details: Homo sapiens, read-out: IC50 (the source's name)
# [4] = test system: C8166; test: Synergistic antiviral activity with AZT (DDI), against HIV-IIIB in C8166 cells; format: functional, cell-based; details: Homo sapiens
# Method in brief: (§3)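 C8166 cells infected with HIV-IIIB and treated with compound combined with AZT (or DDI). Combination index calculated by the Chou-Talalay multiple drug effect analysis under both mutually exclusive and mutually nonexclusive assumptions.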
# [5] = test system: C8166; test: (§4) Concentration which results in 50% survival of uninfected untreated control C8166 cells (cytotoxicity of the compound); format: functional, cell-based; details: Homo sapiens
# Method in brief: (§5)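 Toxicity in uninfected C8166 cells by MTT reduction to formazan, read spectrophotometrically.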
# [6] = test system: C8166; test: Antiviral activity alone against HIV-IIIB in C8166 cells; format: functional, cell-based; details: Homo sapiens
# Method in brief: (§6)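 C8166 CD4+ T-cell line (HTLV-I genome, only tat expressed) acutely infected with lymphocytotropic HIV-1 IIIB. […] Read-out is HIV-p24 antigen in supernatants. AZT positive control was run at the same time. SI = IC50/EC50.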
# [7] = test system: Human immunodeficiency virus 1; test: Concentration which produces a 50% survival of HIV-1 infected cells relative to uninfected control C8166 cells; format: functional, organism-based; details: Human immunodeficiency virus 1, C8166
# [8] = test system: C8166; test: Synergistic antiviral activity of AZT (DDI) with the compound, against HIV-IIIB in C8166 cells; format: functional, cell-based; details: Homo sapiens; method in brief: as §3
# [9] = test system: Daudi; test: Cytotoxicity on Daudi Human(DH) cell line (O.D.=0.129+/-0.018); format: functional; details: read-out: TC50 (the source's name)
# [10] = test system: Human immunodeficiency virus 1; test: Inhibition of HIV-1-p24 antigen production in monocyte-macrophages (in vitro anti-HIV-1 activity); format: functional, organism-based
# Method in brief: (§7)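 Macrophages from adherent PBMC (10^6/mL, RPMI-1640 with 20% heat-inactivated FCS), 10^5 per well, >95% pure, infected with monocytotropic HTLV-III Ba-L. Antiviral activity read 14 days after infection. […] SI = IC50/EC50. AZT control run in parallel.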
# [11] = organism: Mus musculus; test: Cytotoxicity on NSO murine cell line (O.D.=0.125+/-0.015); format: functional; details: read-out: TC50 (the source's name)
# [12] = target: T1, Human immunodeficiency virus type 1 reverse transcriptase (Human immunodeficiency virus 1, UniProt Q72547); test: Inhibition of HIV-1 Mutant HIV-1 RT enzymes containing the single amino acid substitution […]
# [13] = target: Human immunodeficiency virus type 1 reverse transcriptase (Human immunodeficiency virus 1, UniProt Q72547, V106A); test: Inhibition of HIV-1 Mutant HIV-1 RT enzymes containing the single amino acid substitution V106A
# [14] = target: Human immunodeficiency virus type 1 reverse transcriptase (Human immunodeficiency virus 1, UniProt Q72547, Y181I); test: Inhibition of HIV-1 Mutant HIV-1 RT enzymes containing the single amino acid substitution Y181I
# [15] = target: Human immunodeficiency virus type 1 reverse transcriptase (Human immunodeficiency virus 1, UniProt Q72547, Y188L); test: Inhibition of HIV-1 Mutant HIV-1 RT enzymes containing the single amino acid substitution Y188L
# [16] = target: T1, Human immunodeficiency virus type 1 reverse transcriptase; test: Inhibition of HIV-1 wild-type RT
# [17] = (§8) Cytotoxicity on normal human lymphocytes(HL) (O.D.=0.114+/-0.01); format: functional; details: read-out: TC50 (the source's name)
# [18] = Selectivity index between IC50 of HIV-1-p24 and EC50 of HIV-1-p24 (IC50/EC50); format: functional; method in brief: as §7
# [19] = (§9) Selectivity index was determined in C8166 cells; format: functional; method in brief: as §6
# [20] = Selectivity index was determined in CEM-SS cells; format: functional; method in brief: as §1
# [21] = test system: Human immunodeficiency virus 1; test: Inhibition of HIV-1-p24 antigen production in monocyte-macrophages (cytotoxicity of the compound); format: organism-based; method in brief: as §7
# [22] = target: Human immunodeficiency virus type 1 reverse transcriptase (Human immunodeficiency virus 1, UniProt Q72547, K103N); test: Inhibition of HIV-1 Mutant HIV-1 RT enzymes containing the single amino acid substitution K103N
# [23] = test system: C8166; test: as §9; format: functional, Homo sapiens; method in brief: as §6
# [24] = test system: C8166; test: as §4; format: cell-based; details: Homo sapiens; method in brief: as §5
# [25] = test system: CEM-SS; test: as §2; format: cell-based; details: Homo sapiens
# [26] = target: Human immunodeficiency virus type 1 protease (Human immunodeficiency virus 1) (UniProt Q72874); test: Inhibition of HIV-1 Mutant HIV-1 RT enzymes containing the single amino acid substitution K103N; NA means Not active
# Method in brief: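 Template poly(rA)oligo(dT) 10:1 (0.3 µM 3′-OH ends) with 10 µM [3H]-dTTP, 37 °C. TCA-precipitable radioactivity counted. Ki from Lineweaver-Burk and Dixon plots, inhibitor 0.2-5 Ki, triplicate.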
# [27] = organism: Homo sapiens; test: as §8; format: functional; details: read-out: TC50 (the source's name)
# [28] = Selectivity index (IC50/EC50) was determined in C8166 cells; format: functional
# [29] = Selectivity index (IC50/EC50) was determined in CEM-SS cells; format: functional
# Method in brief: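 CEM-SS (T4 lymphocyte) cells infected with wild-type HIV-1 were scored for protection from virus-induced cell death. […] SI = IC50/EC50. An AZT-treated positive control was run in parallel under identical conditions.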
Compound,CC50 [1] [µM],pEC50 [2],CC50 [3] [µM],pEC50 [4],pIC50 [5],pEC50 [6],pEC50 [7],pEC50 [8],CC50 [9] [µM],CC50 [11] [µM],pKi [12],pKi [13],pKi [14],pKi [15],pKi [16],CC50 [17] [µM],SI [19],SI [20],pKi [22],also measured
O=c1c2cccn2c2cccc(F)c2n1CC/N=C(\S)Nc1ccc(Br)cn1,1000,9.33,> 0.02,8.70,3.70,7.60,7.60,8.52,1000,1000,6.77,7.82,6.70,6.70,8.05,960,7990,>43,6.80,pEC50 [10]: 8.70; SI [18]: 8800; pIC50 [21]: 4.77
Cc1cc2nc(OCCNC(=S)Nc3ccc(Br)cn3)c3cccn3c2cc1C,–,–,–,–,–,–,–,–,–,–,6.30,6.82,6.18,5.82,6.66,–,–,–,6.35,–
S=C(NCCOc1nc2cc(Cl)ccc2n2cccc12)Nc1ccc(Br)cn1,> 1000,–,–,–,4.03,–,7.60,–,> 1000,> 1000,6.92,6.92,7.05,7.00,–,> 1000,–,–,6.68,SI [23]: 3720
O=C(NNc1nc2ccccc2n2cccc12)c1ccccn1,–,–,–,–,–,–,–,–,–,–,–,–,–,–,5.40,–,–,–,–,–
CC(C)=CCN1Cc2c(Cl)ccc3[nH]c(=S)n(c23)C[C@@H]1C [TIVIRAPINE],–,–,–,–,–,–,7.52,–,–,–,–,–,–,–,–,–,1670,–,–,pIC50 [24]: 4.30
O=c1c2cccn2c2c(F)cc(F)cc2n1CC/N=C(\S)Nc1ccc(Br)cn1,–,7.07,–,–,–,–,–,–,–,–,–,–,–,–,–,–,–,>23,–,pIC50 [25]: < 5.70; NA [26]: inactive
O=c1c2nccn2c2ccccc2n1CCNC(=S)Nc1ccc(Br)cn1,690,7.89,> 2,6.34,4.06,6.23,6.49,7.18,680,680,6.00,6.46,5.85,5.30,6.60,670,275,>150,6.62,–
O=c1c2cccn2c2ncccc2n1CCNC(=S)Nc1ccc(Br)cn1,690,8.28,> 2,7.30,4.96,6.91,6.91,7.82,690,700,7.02,7.30,6.40,6.89,8.05,–,–,–,6.60,CC50 [27]: 680 µM; SI [28]: 89; SI [29]: >380
